A selection: hits, their analogues and other compounds. The true share with any hit is near 2.3%.
TRPC4 agonist: opens the mouse TRPC4 cation channel. Q9QUQ5. HEK293 TRPC4beta/mu-opioid, Fluo4 calcium fluorescence; stronger effect = higher value. B-score at 10 µM. hit rate 0.49% among 310,000. AID 2237;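 active = B-score above 5 SD of library B-scores, and initial fluorescence ratio not above library mean plus 5 SD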;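 also: positive B-score marks a calcium rise read as TRPC4 activation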
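Assay system: HEK293 stable line with TRPC4beta plus mu-opioid receptor; schedule: 45 min room-temperature Fluo4 loading, 110 s read; technique: kinetic Fluo4 calcium fluorescence; evaluation: integrated baseline-normalised fluorescence ratio, converted to per-well B score; controls: buffer (low) and maximal DAMGO (high)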
TRPC6 inhibitor: blocks the mouse TRPC6 cation channel | hit rate 1.1% among 310,000 | B-score at 10 µM | Q61143 | HEK293-TRPC6, membrane potential dye, ACh-evoked depolarization; stronger effect = lower value | AID 2553;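 active = B-score under library mean minus 3 SD, initial fluorescence not abnormally high, positive integrated signal ratio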;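 also: B-score derived from integrated fluorescence ratio over the kinetic read; more negative B-score means stronger inhibition of depolarization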
Target sequence (Q61143 whole entry, looked up): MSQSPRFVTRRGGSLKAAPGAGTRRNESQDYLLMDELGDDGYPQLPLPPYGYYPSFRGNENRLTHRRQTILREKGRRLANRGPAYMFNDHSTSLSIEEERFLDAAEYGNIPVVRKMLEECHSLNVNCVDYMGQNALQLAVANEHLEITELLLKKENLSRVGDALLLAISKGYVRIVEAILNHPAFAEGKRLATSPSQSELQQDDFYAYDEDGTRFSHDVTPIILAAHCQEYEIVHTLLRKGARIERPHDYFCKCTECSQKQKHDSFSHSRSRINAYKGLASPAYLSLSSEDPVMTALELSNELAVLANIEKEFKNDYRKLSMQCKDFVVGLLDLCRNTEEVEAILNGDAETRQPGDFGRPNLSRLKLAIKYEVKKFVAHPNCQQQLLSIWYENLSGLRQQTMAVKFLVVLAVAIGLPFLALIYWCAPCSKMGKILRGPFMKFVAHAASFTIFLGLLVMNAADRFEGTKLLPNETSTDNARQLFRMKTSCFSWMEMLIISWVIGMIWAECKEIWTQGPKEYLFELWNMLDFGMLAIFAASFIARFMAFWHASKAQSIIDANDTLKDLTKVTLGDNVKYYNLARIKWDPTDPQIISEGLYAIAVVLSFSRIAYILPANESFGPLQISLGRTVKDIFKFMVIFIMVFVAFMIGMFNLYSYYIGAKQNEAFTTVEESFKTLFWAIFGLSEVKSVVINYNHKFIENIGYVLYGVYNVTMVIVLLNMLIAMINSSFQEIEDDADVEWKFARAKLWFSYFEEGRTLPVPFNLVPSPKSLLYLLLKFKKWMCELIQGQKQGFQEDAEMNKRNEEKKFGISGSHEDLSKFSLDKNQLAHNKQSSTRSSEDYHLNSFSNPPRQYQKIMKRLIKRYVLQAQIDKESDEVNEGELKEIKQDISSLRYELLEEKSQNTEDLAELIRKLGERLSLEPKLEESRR
TRPC4 potent: allosteric potentiators of mouse TRPC4 channel. hit rate 0.42% among 310,000. HEK293 TRPC4beta/mu-opioid, DAMGO EC20, Fluo-4 Ca2+ flux; stronger effect = higher value. B-score at 10 µM;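 active = B-score of calcium response area above 5 SD of library B-scores, with initial fluorescence ratio within 5 SD of library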
TRPC4 inh: TRPC4 (mouse) channel inhibition; B-score at 10 µM; HEK293 TRPC4beta/mu-opioid, DAMGO-evoked Fluo4 calcium flux; stronger effect = lower value; AID 2247; hit rate 0.39% among 300,000;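 active = B-score over 3 SD under the library average, no early fluorescence shift, positive overall ratio signal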
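test system = HEK293 cells with stable TRPC4beta plus mu-opioid receptor expression | detection = Fluo4 Ca2+ flux fluorescence | read-out = integrated fluorescence ratio relative to baseline, converted to per-well B score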
TRPC6 act: activates the mouse TRPC6 cation channel. Q61143. HEK293-TRPC6 membrane potential dye fluorescence; stronger effect = higher value. B-score at 10 µM. hit rate 0.13% among 310,000. AID 2550;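 active = B-score of the integrated fluorescence ratio above library mean plus 3 SD, and starting fluorescence ratio within library mean plus 5 SD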;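 also: higher score means more depolarization so channel activation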
FID counter: displaces DNA intercalator in HCV helicase counter-screen. inhibition, % at 7.9 µM. hit rate 0.17% among 290,000. DNA fluorescent intercalator displacement, fluorescence; in the data active = inhibition above about 37%;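 also: higher means more ethidium bromide displaced from hairpin DNA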
TRPC4 spec 2: second selectivity test of TRPC6 inhibitors: effect on mouse TRPC4; shares compounds with TRPC6 inhibitor; HEK293 TRPC4/MOR, membrane potential dye fluorescence; channel activated by saturating DAMGO dose; inhibition, % at 10 µM; hit rate 42% among 920;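 active = compounds whose fluorescence signal differed from control wells by over 3 SD, either direction, in both duplicate plates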
TRPC4 spec: tests whether TRPC6 inhibitors also affect mouse TRPC4; AID 2777; shares compounds with TRPC6 inhibitor; activity change, negative = inhibition, % at 10 µM; hit rate 61% among 920; HEK293 TRPC4/mu-opioid, membrane potential fluorescence;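 active = rise or fall in signal beyond 3 SD of buffer-only wells in both replicate plates, either sign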;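 also: integrated kinetic ratio of fluorescence range over baseline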
HEK293 MPD ctr 2-1: second check of TRPC6 inhibitor effects in parental HEK293 cells; shares compounds with TRPC6 inhibitor; parental HEK293 membrane potential dye fluorescence; maximal acetylcholine challenge after compound addition; signal change vs control, % at 10 µM; hit rate 31% among 920; AID 2779;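 active = membrane potential signal moving either way by over 3 SD of the maximum-effect control, in both duplicate plates, meaning non-specific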
HEK293 MPD ctr-1: checks TRPC6 inhibitor effects in parental HEK293 cells; shares compounds with TRPC6 inhibitor; parental HEK293 membrane potential dye fluorescence; membrane potential signal change, % at 10 µM; hit rate 60% among 920;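 active = membrane potential signal shifting up or down by more than 3 SD of buffer-only wells, on both duplicate plates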
HEK293 MPD ctr-2: checks TRPC6 modulator effects in parental HEK293 cells; hit rate 51% among 2,400; membrane potential signal change, % at 10 µM; shares compounds with TRPC6 inhibitor; AID 488924; membrane potential dye fluorescence;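 active = membrane potential signal moves up or down beyond 5 SD from buffer-only wells, on both duplicate plates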
HEK293 MPD ctr 2-2: second check of TRPC6 modulator effects in parental HEK293 cells; hit rate 14% among 2,400; shares compounds with TRPC6 inhibitor; inhibition, % at 10 µM; membrane potential dye fluorescence; after compound, maximal acetylcholine stimulation;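 active = membrane potential signal drops by more than 5 SD from the mean control signal, in both duplicate plates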
TRPC4 ctr mod: selectivity of TRPC6 modulators against mouse TRPC4; shares compounds with TRPC6 inhibitor; HEK293 TRPC4/mu-opioid, membrane potential fluorescence; percent change from control (negative = decrease, positive = increase), % at 10 µM; hit rate 69% among 2,400;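 active = membrane potential signal moved up or down beyond 5 SD of buffer control wells, in both duplicate plates, actives on both sides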
TRPC4/MOR inh 2: mouse TRPC4 off-target activity of TRPC6 modulators, second screen. shares compounds with TRPC6 inhibitor. HEK293 TRPC4/mu-opioid, membrane potential dye fluorescence; stimulated with maximal-effect DAMGO. inhibition, % at 10 µM. hit rate 55% among 2,400. AID 488928;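 active = drop in membrane potential signal beyond 5 SD of the control wells in both duplicate plates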;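 also: TRPC4 counter screen for TRPC6 hits run under conditions tuned for TRPC6 not TRPC4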
TRPC6 inh conf: mouse TRPC6 inhibitor confirmation | shares compounds with TRPC6 inhibitor | HEK293-TRPC6, membrane potential dye, ACh-evoked depolarization | inhibition, % at 10 µM | hit rate 43% among 3,300;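 active = fluorescence ratio falls more than 5 SD below the full-stimulation control mean, in both duplicate runs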;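 also: integrated fluorescence ratio of peak minus minimum over baseline after agonist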
TRPC6 act confirm: mouse TRPC6 activator confirmation; shares compounds with TRPC6 inhibitor; HEK293-TRPC6 membrane potential dye fluorescence, FDSS; activation, % at 10 µM; hit rate 11% among 2,800; AID 488961;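 active = ratio signal rise beyond 5 SD above unstimulated control wells' mean, seen in both duplicate runs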
Of the large screens only hits and unclear results are named; the others gave an inactive call (follow-up assays come after a bar, where shown).

C#CCOCCOCCOCCNc1nc(N2CCN(C(=O)C(Cc3ccc(O)cc3)n3cc(C(N)CC(C)C)nn3)CC2)nc(N2CCN(C(=O)C(Cc3cc4ccccc4[nH]3)n3cc(C(N)C(C)CC)nn3)CC2)n1 (configuration not stated)	none
Cc1ccc(NS(=O)(=O)c2cc([N+](=O)[O-])ccc2N/N=C/c2sc(N3CCOCC3)nc2-c2ccccc2)c(C)c1	none
O=C(N[C@@H](Cc1ccccc1)C(=O)NC1CC1)c1ccc(Cl)cc1	none
COc1ccc(-c2n(CC(=O)OC3CC(C)CCC3C(C)C)c3ccccc3[n+]2C)cc1 (configuration not stated)	TRPC6 inhibitor -5.07, TRPC6 act 14.7 | HEK293 MPD ctr-2 536.0% | HEK293 MPD ctr 2-2 inactive | TRPC4 ctr mod 108.0% | TRPC4/MOR inh 2 56.0% | TRPC6 inh conf 49.5% | TRPC6 act confirm 191.5%
COCCN(CCOC)c1nc(S(=O)(=O)c2ccc(C)cc2)c(Cl)s1	TRPC6 inhibitor -5.4 | HEK293 MPD ctr-2 106% | HEK293 MPD ctr 2-2 inactive | TRPC4 ctr mod 24% | TRPC4/MOR inh 2 inactive | TRPC6 inh conf inactive
COC(=O)c1ccc(OC(=O)c2ccncc2)cc1O	none
COc1ccc(CCN2CC(C(=O)OCC(=O)Nc3c(C)nn(-c4ccccc4)c3C)CC2=O)cc1OC (configuration not stated)	none (no result: FID counter)
CCN1CCCC1CNC(=O)C1CCN(Cc2nc(-c3cccc(Br)c3)oc2C)CC1 (configuration not stated)	TRPC6 inhibitor -8.9, FID counter 39 | TRPC4 spec 2 60% | TRPC4 spec -18% | HEK293 MPD ctr 2-1 inactive | HEK293 MPD ctr-1 -240% | TRPC6 inh conf inactive | TRPC6 act confirm inactive
COc1ccc(/C=C2\C(=N)N3N=C(CC(=O)N4CCCCC4)SC3=NC2=O)cc1	TRPC6 act 12 | HEK293 MPD ctr-2 136% | HEK293 MPD ctr 2-2 inactive | TRPC4 ctr mod 22% | TRPC4/MOR inh 2 inactive | TRPC6 inh conf inactive | TRPC6 act confirm 76%
COc1cc(/C=C2/SC(=S)N(Cc3ccccc3)C2=O)cc(Cl)c1O	TRPC4 agonist 174, TRPC4 potent 37, TRPC6 act 76 | HEK293 MPD ctr-2 active | HEK293 MPD ctr 2-2 inactive | TRPC4 ctr mod 520% | TRPC4/MOR inh 2 inactive | TRPC6 inh conf inactive | TRPC6 act confirm 555%
Cc1ccc2sc(N(CCCN(C)C)C(=O)c3ccc(S(=O)(=O)N4CCc5ccccc5C4)cc3)nc2c1C	none (no result: FID counter)
N=c1c(C(=O)NC2CCCC2)cc2c(=O)n3ccccc3nc2n1CC1CCCO1 (configuration not stated)	none
N=c1c(C(=O)NCc2ccco2)cc2c(=O)n3ccccc3nc2n1C1CCCC1	TRPC6 inhibitor -5.3 | HEK293 MPD ctr-2 -72% | HEK293 MPD ctr 2-2 inactive | TRPC4 ctr mod -32% | TRPC4/MOR inh 2 37% | TRPC6 inh conf 46% | TRPC6 act confirm inactive
CCc1nnc(SCC(=O)NCCC2=CCCCC2)nc1CC	none
COc1ccc(CNC(=O)C2CCN(S(=O)(=O)c3ccc4c(c3)N(C(C)=O)CCO4)CC2)cc1	none
Cc1cc(NC(=O)COc2ccc(C(C)(C)C)cc2)no1	none
Cc1cc2oc3cc(NCCC4CCCN4C)ccc3c(=O)c2cc1C (configuration not stated)	TRPC6 inhibitor -5.9 (no result: FID counter) | HEK293 MPD ctr-2 inactive | HEK293 MPD ctr 2-2 84% | TRPC4 ctr mod -11% | TRPC4/MOR inh 2 76% | TRPC6 inh conf 50% | TRPC6 act confirm inactive
Cc1nc2c(C(=O)N3CCCCC3)cnn2c(C)c1Cc1ccccc1F	TRPC6 inhibitor -11, TRPC6 act 22 | HEK293 MPD ctr-2 147% | HEK293 MPD ctr 2-2 inactive | TRPC4 ctr mod 28% | TRPC4/MOR inh 2 30% | TRPC6 inh conf 114% | TRPC6 act confirm 178%
CCCCNCC(O)(c1ccc(Cl)cc1)c1ccc(Cl)cc1	TRPC6 inhibitor -5 | HEK293 MPD ctr-2 120% | HEK293 MPD ctr 2-2 inactive | TRPC4 ctr mod 26% | TRPC4/MOR inh 2 47% | TRPC6 inh conf inactive
NCCSc1c(-c2ccc(Cl)cc2)[nH]c2ccccc12	TRPC4 agonist 129, TRPC6 inhibitor -6.7 | TRPC4 spec 2 23% | TRPC4 spec -12% | HEK293 MPD ctr 2-1 inactive | HEK293 MPD ctr-1 -323% | TRPC6 inh conf 69% | TRPC6 act confirm inactive
CC(=O)c1cccc(NC(=O)NC2CC3CCCC(C2)N3CC(C)C)c1 (configuration not stated)	TRPC6 inhibitor -8.8, TRPC6 act 17.3 | HEK293 MPD ctr-2 inactive | HEK293 MPD ctr 2-2 inactive | TRPC4 ctr mod inactive | TRPC4/MOR inh 2 inactive | TRPC6 inh conf 46.5% | TRPC6 act confirm 110.5%
Cc1cc(C)c(S(=O)(=O)N/N=C/c2ccc3c(c2)OCO3)c(C)c1	none
CCOC(=O)c1sc2ncnc(N3CCN(C(=O)OCC)CC3)c2c1C	none
COCCCn1c(SCC(=O)NC2CCCC2)nnc1-c1cccs1	none
COc1cc(OC)cc(C(=O)/C=C2\Sc3ccccc3N2C)c1	none
O=C(CCCOc1ccc(Cl)cc1Cl)N1CCN(c2ccccn2)CC1	TRPC6 inhibitor -9.3 | TRPC4 spec 2 inactive | TRPC4 spec 0.1% | HEK293 MPD ctr 2-1 inactive | HEK293 MPD ctr-1 1.5% | TRPC6 inh conf inactive
O=C(COc1c(Br)cc(Br)c2cccnc12)N1CCCCC1	none
N=C1/C(=C\c2coc3ccccc3c2=O)C(=O)N=C2SC=CN12	TRPC6 inhibitor -8, TRPC6 act 26 | HEK293 MPD ctr-2 640% | HEK293 MPD ctr 2-2 118% | TRPC4 ctr mod 119% | TRPC4/MOR inh 2 77% | TRPC6 inh conf inactive | TRPC6 act confirm 107%
CCOc1cccc(-c2c(C(=O)N/N=C(\C)c3cccnc3)nnn2-c2nonc2N)c1	none

Assay outcomes as filed in PubChem BioAssay.
